# Bioassay records from PubChem BioAssay.
# In the library only some 4% were active in any assay of this set; here they are far more common.
# KCNQ1 pot: potentiators or activators of KCNQ1 channel, primary screen, cell-based, thallium flux, high-throughput | Potassium voltage-gated channel subfamily KQT member 1 (Homo sapiens), P51787 | CHO-K1 KCNQ1, thallium flux FluxOR fluorescence; active compounds read high | B-score at 10 µM | 0.35% of 310,000 active | AID 2648, 2010;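 active means fluorescence ratio B-score, a plate-corrected score, at least three library SD, with initial intensity B-score within 5 SD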
# Target sequence (P51787 whole entry, looked up): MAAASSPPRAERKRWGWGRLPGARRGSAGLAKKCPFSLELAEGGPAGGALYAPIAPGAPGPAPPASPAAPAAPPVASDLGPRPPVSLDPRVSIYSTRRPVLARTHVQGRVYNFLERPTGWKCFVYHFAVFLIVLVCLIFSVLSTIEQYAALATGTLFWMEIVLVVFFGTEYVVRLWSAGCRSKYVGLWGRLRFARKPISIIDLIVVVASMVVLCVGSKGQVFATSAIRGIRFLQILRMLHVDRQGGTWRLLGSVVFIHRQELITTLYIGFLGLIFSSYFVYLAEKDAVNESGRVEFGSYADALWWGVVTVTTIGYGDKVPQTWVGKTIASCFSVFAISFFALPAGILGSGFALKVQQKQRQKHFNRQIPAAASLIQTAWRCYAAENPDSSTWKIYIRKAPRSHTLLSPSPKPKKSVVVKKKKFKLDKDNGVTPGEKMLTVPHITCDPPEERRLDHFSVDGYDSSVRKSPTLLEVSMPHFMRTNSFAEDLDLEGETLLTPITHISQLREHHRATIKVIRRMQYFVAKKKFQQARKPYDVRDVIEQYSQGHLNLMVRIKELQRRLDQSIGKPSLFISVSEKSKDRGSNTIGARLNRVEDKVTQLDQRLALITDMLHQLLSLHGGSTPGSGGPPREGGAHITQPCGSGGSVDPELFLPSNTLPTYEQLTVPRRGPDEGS
#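 Doses: Single concentration per compound, DMSO matched to controls | Test system: KCNQ1-transfected CHO-K1 cells | Timing: 90 min dye loading and 20 min compound exposure, both at room temperature | Measured by: Kinetic FluxOR thallium fluorescence, 10-s 1-Hz baseline, 110-s post-stimulus read | Medium: Assay buffer with matched DMSO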
# KCNQ1 inh: inhibitors of human KCNQ1 channel, primary screen, cell-based, thallium flux, high-throughput; CHO-K1 KCNQ1, FluxOR thallium flux fluorescence; active compounds read high; 1.3% of 310,000 active; Potassium voltage-gated channel subfamily KQT member 1 (Homo sapiens), P51787; B-score at 10 µM;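 active means compounds whose thallium flux B-score, printed positive for inhibition, exceeds three library SD while starting fluorescence stays within three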;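 further: channel opened by potassium depolarization with thallium stimulus after 20 min compound exposure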
# hERG rescue: hERG rescue from dofetilide block, primary screen, cell-based, CHO-hERG, FluxOR thallium flux, dofetilide IC70; Voltage-gated inwardly rectifying potassium channel KCNH2 (Homo sapiens), Q12809; dofetilide IC70 present; activation (rescue from dofetilide block), less the hit threshold, % at 10 µM; 0.51% of 310,000 active; AID 1511, 2009;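 active means activation above the mean of controls blocked by dofetilide plus 5 SD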;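 further: thallium influx through hERG after potassium depolarization seen as dye fluorescence rise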
# KCNK3 inh: human KCNK3 channel inhibitors, primary screen, CHO cells, FluxOR thallium flux, B-score; Potassium channel subfamily K member 3 (Homo sapiens), O14649; FluxOR fluorescence; active compounds read low; B-score at 10 µM; 0.84% of 340,000 active; AID 602410, 2012;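 active means B-score under library mean minus 4 SD, starting fluorescence ratio at most library mean plus 5 SD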;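 further: more negative B-score means stronger inhibition of thallium flux through KCNK3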
# PHOSPHO1 block: PubChem AID 1565. recombinant PHOSPHO1, absorbance phosphatase assay. inhibition, % at 13.3 µM. 1.1% of 290,000 active. Phosphoethanolamine/phosphocholine phosphatase (Homo sapiens), Q8TCT1; in the data active means inhibition above about 60%
# KCNK9 block: KCNK9 potassium channel inhibitors, primary screen, HEK293 cells, thallium flux | B-score at 10 µM | Potassium channel subfamily K member 9 (Homo sapiens), Q9NPC2 | AID 488922, 2010 | FluxOR thallium flux fluorescence; active compounds read low | 1.2% of 310,000 active;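 active means ratio B-score over 3 SD below the library mean, with starting fluorescence within 5 SD of its mean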;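 further: negative B-score means less thallium flux so channel inhibition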
# KCNK3 inh conf: retest of human KCNK3 channel inhibitors, confirmation, CHO cells, FluxOR thallium flux, triplicate | FluxOR fluorescence; 0% buffer, 100% carvedilol maximal block | shares compounds with KCNK3 inh | 99% of 2,400 active | ratio percent of control, % at 10 µM;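 active means ratio percent of control, averaged over triplicates, above buffer control mean plus 5 SD, cut at about 64% in these data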;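 further: ratio is the fluorescence rise from min to max over baseline after thallium stimulus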
# KCNK3 uninduced: thallium flux inhibition in non-induced cells, primary screen, counter-screen for KCNK3 inhibitor project, cell-based, non-induced KCNK3 line, FluxOR thallium, triplicate; shares compounds with KCNK3 inh; non-induced KCNK3 parental cells; active compounds read low; thallium flux ratio (lower = more inhibition) at 10 µM; 40% of 2,400 active; AID 651747, 2012;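 active means thallium flux ratio, averaged over three wells, more than 5 SD below the buffer control mean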;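 further: host cells are CHO cells without KCNK3 induction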
# A number is an active result; i = inactive; nt = not tested or not shown.
SMILES,KCNQ1 pot,KCNQ1 inh,hERG rescue,KCNK3 inh,PHOSPHO1 block,KCNK9 block,KCNK3 inh conf,KCNK3 uninduced
COc1ccc(Br)cc1CNC(=O)CN1C(=O)C(c2ccccc2)Oc2cccnc21 (configuration not stated),i,i,i,-10,i,i,95,i
O=C(CSc1nc(Nc2ccccc2)nc(N2CCOCC2)n1)Nc1cccc([N+](=O)[O-])c1,i,i,i,-11.3,i,i,110.3,0.153
COc1ccc2c(C)cc3nncn3c2c1,i,i,i,i,i,i,nt,nt
Cc1ccc(S(=O)(=O)N(CC(=O)NCCC2=CCCCC2)Cc2ccccc2F)cc1,i,i,i,-9.4,i,i,116,i
Cc1ccc(S(=O)(=O)N(C)C)cc1NC(=O)COC(=O)c1c(-c2ccccc2)noc1C,i,i,i,-9.05,nt,i,91.3,i
Fc1ccc(CN2CCCN(Cc3nc(-c4ccc5c(c4)OCO5)no3)CC2)cc1,i,i,i,i,i,i,nt,nt
Cc1cccn2c(=O)c3cc(C(=O)NC4CCCCC4)c(=N)n(Cc4ccc(F)cc4)c3nc12,i,i,i,-13,i,i,122,0.13
CN(C)c1ccc(/C=C/C(=O)c2cc(Cl)ccc2O)cc1,i,i,i,-13,i,i,106,i
CNC(=S)NNC(=O)c1cccn(Cc2cccc(C(F)(F)F)c2)c1=O,i,i,i,i,i,i,nt,nt
COc1ccc(Br)cc1C(=O)Nc1ccccc1N1CCCC1,i,i,i,-9.84,nt,i,111.0,0.147
Cc1ccc(CN(C)c2nc(-c3cccnc3)nc3ccccc23)o1,i,i,i,i,i,i,nt,nt
Cc1ccc(NC(=O)Cc2n[nH]c(=S)n2C)cc1,i,i,i,i,i,i,nt,nt
Cc1ccc([N+](=O)[O-])c(OCCCN2CCC(Cc3ccccc3)CC2)c1,i,7,i,-8.8,nt,i,119,0.13
CCn1c(COc2ccc(C)cc2)nc2ccccc21,i,i,i,-12,i,i,112,i
O=S(=O)(c1ccc(SCc2ccccc2)nc1)N1CCCCC1,nt,nt,nt,i,nt,nt,nt,nt
O=C(c1cc(-c2cccc(Cl)c2)on1)N1CCCCCC1,i,i,i,-10,i,i,114,i
O=C1C2C3C=CC(C3)C2C(=O)N1c1cccnc1 (configuration not stated),i,i,i,i,i,i,nt,nt
NC(=O)c1nc(-c2ccco2)nc2c1[nH]c(=O)n2-c1ccc(Cl)c(Cl)c1,i,i,i,i,i,i,nt,nt
COc1ccc(NC(=O)C2CCCN(S(=O)(=O)c3ccc4c(c3)CC(C)N4C(C)=O)C2)cc1 (configuration not stated),i,i,i,i,i,i,nt,nt
Cc1ccc2nc(-c3ccccc3)cc(C(=O)N(C)CC(=O)Nc3ccccc3Br)c2c1,i,i,i,-14,nt,i,110,i
CNC(=O)COc1ccc(Nc2nnc(C)c3ccccc23)cc1,i,i,i,i,i,i,nt,nt
CN(C)S(=O)(=O)c1ccc(C(=O)NCc2ccco2)cc1,i,i,i,-9.2,i,i,72,i
